The values that follow come from ChEMBL document CHEMBL1938308, “Discovery of potent, selective and orally bioavailable triaryl-sulfonamide based PTP1B inhibitors” (Bioorg Med Chem Lett, 2012).

SMILES strings stand for the structures. Activity calls are given as the source filed them. The rule behind the calls is not given here. Some results are limits rather than exact numbers.

The target of data set [1] is T1, Tyrosine-protein phosphatase non-receptor type 1 (Homo sapiens, UniProt P18031).
T1 sequence (P18031 whole entry): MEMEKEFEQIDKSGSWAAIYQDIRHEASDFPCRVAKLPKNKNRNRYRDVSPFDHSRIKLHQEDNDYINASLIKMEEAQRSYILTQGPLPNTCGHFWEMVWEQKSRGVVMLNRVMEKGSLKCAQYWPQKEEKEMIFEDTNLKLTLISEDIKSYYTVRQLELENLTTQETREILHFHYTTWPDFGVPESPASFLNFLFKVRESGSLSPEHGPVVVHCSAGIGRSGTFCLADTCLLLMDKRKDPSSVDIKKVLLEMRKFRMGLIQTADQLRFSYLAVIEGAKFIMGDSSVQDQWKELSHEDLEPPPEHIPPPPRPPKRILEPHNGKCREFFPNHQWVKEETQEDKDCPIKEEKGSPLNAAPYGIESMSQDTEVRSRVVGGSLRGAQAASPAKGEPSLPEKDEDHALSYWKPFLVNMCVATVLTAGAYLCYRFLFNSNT
In words: Inhibition of PTP1B assessed as para-nitrophenyl phosphate catalyzed hydrolysis of para-nitrophenol by p-NPP assay. In outline:
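Enzymatic pNPP assay: initial rate of PTP1B-catalyzed pNPP hydrolysis read at 405 nm. IC50 determined at a fixed pNPP concentration of 1 mM. n = 3, mean ± SD.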

Data set [2] is described as follows: Selectivity ratio of IC50 for TCPTP to IC50 for PTP1B.
Data set [3] is described as follows: Selectivity ratio of IC50 for LAR to IC50 for PTP1B.
Data set [4] can be described thus: AUC (0 to infinity) in fasted C57BL/6J mouse at 20 mg/kg, po. It counts as ADME, organism-based. Also noted: time infinity, dose 20 mg/kg, route oral. Particulars: plasma. In outline:
(§1)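 Male C57BL/6J mice (n = 6), fasted overnight, single 20 mg/kg dose by body weight, given po or iv. Plasma separated at 4 °C, stored at −70 °C, then quantified by LC–MS/MS. %F taken from po AUC relative to iv AUC. Mean ± SD.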

For another data set, the system named is Mus musculus. In words: Antidiabetic activity in fasted C57BL/6J mouse assessed as reduction in serum AUC glucose level at 20 mg/kg, po after 240 mins by intraperitoneal glucose tolerance test relative to control. It counts as functional. The procedure, abridged: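 Overnight-fasted male C57BL/6J mice dosed orally at 20 mg/kg 0.5 h before an intraperitoneal glucose load of 1.5 g/kg. Blood taken at 0, 30, 60, 120 and 240 min, and serum glucose measured promptly by GOD-POD method in duplicate. AUC 0–240 min compared with vehicle control. Two-way ANOVA with Bonferroni post test, mean ± SEM.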

Data set [5] can be described thus: Selectivity ratio of IC50 for SHP2 to IC50 for PTP1B.
Data set [6] in a line: Tmax in fasted C57BL/6J mouse at 20 mg/kg, po. It is filed as ADME, organism-based. The arrangement: dose 20 mg/kg, route oral. The settings on record: in vivo. The procedure, abridged:
as §1

Data set [7] is described as follows: Selectivity ratio of IC50 for CD45 to IC50 for PTP1B.
The nature of data set [8]: Oral bioavailability in fasted C57BL/6J mouse at 20 mg/kg. It is filed as ADME, organism-based. The settings on record: in vivo. In outline:
as §1

Data set [9] is described as follows: AUC in fasted C57BL/6J mouse at 20 mg/kg, iv. It counts as ADME, organism-based. The arrangement: dose 20 mg/kg, route intravenous. The settings on record: plasma. In outline:
as §1

Data set [10] deals with T2, Tyrosine-protein phosphatase non-receptor type 2 (Homo sapiens, UniProt P17706).
T2 sequence (P17706 whole entry): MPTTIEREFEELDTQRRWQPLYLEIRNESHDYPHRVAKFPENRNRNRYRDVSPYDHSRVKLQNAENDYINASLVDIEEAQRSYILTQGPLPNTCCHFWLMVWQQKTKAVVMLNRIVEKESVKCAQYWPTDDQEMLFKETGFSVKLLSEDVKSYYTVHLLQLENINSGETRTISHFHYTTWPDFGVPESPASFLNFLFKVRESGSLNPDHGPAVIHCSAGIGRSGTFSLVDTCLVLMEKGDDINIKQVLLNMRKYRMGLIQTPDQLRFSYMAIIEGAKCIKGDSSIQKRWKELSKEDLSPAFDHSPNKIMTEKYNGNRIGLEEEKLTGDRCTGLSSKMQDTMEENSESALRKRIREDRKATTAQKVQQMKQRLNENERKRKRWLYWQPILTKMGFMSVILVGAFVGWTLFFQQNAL
In words: Inhibition of TCPTP.

Data set [11] can be described thus: Selectivity ratio of IC50 for SHP1 to IC50 for PTP1B.
Data set [12] can be described thus: Cmax in fasted C57BL/6J mouse at 20 mg/kg, po. It is filed as ADME, organism-based. The arrangement: dose 20 mg/kg, route oral. Particulars: in vivo. In outline:
as §1

A short description of data set [13]: Half life in fasted C57BL/6J mouse at 20 mg/kg, po. It counts as ADME, organism-based. Also noted: dose 20 mg/kg, route oral. The settings on record: in vivo. In outline:
as §1

Data set [14] in a line: Selectivity ratio of IC50 for PTPalpha to IC50 for PTP1B.

In the case of `NS(=O)(=O)C(F)(F)c1cc2nc(CN(Cc3ccc(-c4csnn4)cc3)S(=O)(=O)c3ccc(OCC(=O)O)cc3)ccc2cc1F`, in data set [1], the IC50 stood at 38 nM.

In the case of `NS(=O)(=O)C(F)(F)c1ccc(CN(Cc2ccc(-c3csnn3)cc2)S(=O)(=O)c2ccc(OCC(=O)O)cc2)cc1Br`, in [1], the IC50 worked out at 47 nM.

On to `O=C(O)COc1ccc(S(=O)(=O)N(Cc2ccc(-c3csnn3)cc2)Cc2ccc3cc(F)c(C(F)(F)P(=O)(O)O)cc3c2)cc1`, for which the Ratio IC50 in data set [2] is 96; in data set [3], greater than 5000; in data set [5], greater than 5000; in data set [7], greater than 5000; in data set [11], greater than 5000; in [14], greater than 5000. Besides, the AUC(0-inf) in data set [4] is 8910 ng·h/mL. Besides, the Activity with Mus musculus came to 52.8 mg/dL. Further, the Tmax in [6] was found to be 18.6 min. Moreover, the bioavailability in data set [8] amounted to 6.51%. The same molecule returned an AUC in [9] of 137000 ng·h/mL. Further, the IC50 in data set [10] is 870 nM; in data set [1], 9 nM. Moreover, the highest level in data set [12] (Cmax) was 6300 ng/mL. In addition, the half-life in data set [13] was 418 min.

In the case of `O=C(O)COc1ccc(S(=O)(=O)N(Cc2ccc(-c3csnn3)cc2)Cc2ccc3cc(F)c(C(F)(F)P(=O)(O)O)cc3n2)cc1`, the Ratio IC50 in data set [2] was 90; in data set [3] it was greater than 5000; in data set [5], greater than 5000; in [7], greater than 5000; in [11], greater than 5000; in data set [14], greater than 5000. Besides, the AUC(0-inf) in [4] is 1320 ng·h/mL. In addition, the Activity in the data set with Mus musculus was determined as 19.18 mg/dL. Besides, in data set [6], the Tmax is 41.4 min. For the same molecule, in [8], the bioavailability is 0.9%. The molecule also gave an AUC in [9] of 147000 ng·h/mL. The IC50 in data set [10] was 990 nM; in data set [1], 11 nM. The Cmax in [12] worked out at 960 ng/mL. For the same molecule, the half-life in data set [13] was 59.4 min.

As to `O=C(O)COc1ccc(S(=O)(=O)N(Cc2ccc(-c3csnn3)cc2)Cc2ccc(C3CC(=O)NS3(=O)=O)cc2)cc1` (stereo not given), in data set [1], the IC50 was found to be 500 nM.

For the molecule `O=C(O)COc1ccc(S(=O)(=O)N(Cc2ccc(-c3csnn3)cc2)Cc2ccc3cc(Br)c(C(F)(F)P(=O)(O)O)cc3c2)cc1`, in data set [1], the IC50 amounted to 17 nM.

Turning to `Cc1cc(CN(Cc2ccc(-c3csnn3)cc2)S(=O)(=O)c2ccc(OCC(=O)O)cc2)ccc1C1CC(=O)NS1(=O)=O` (stereo not given), the 50% inhibitory concentration (IC50) in data set [1] is 470 nM.

As to `NS(=O)(=O)C(F)(F)c1cc2cc(CN(Cc3ccc(-c4csnn4)cc3)S(=O)(=O)c3ccc(OCC(=O)O)cc3)ccc2cc1Br`, the IC50 in data set [1] was 39 nM.

On to `O=C(O)COc1ccc(S(=O)(=O)N(Cc2ccc(-c3csnn3)cc2)Cc2ccc(F)c(C(F)(F)P(=O)(O)O)c2)cc1`, for which the IC50 in data set [1] amounted to 141 nM.

`O=C(O)COc1ccc(S(=O)(=O)N(Cc2ccc(-c3csnn3)cc2)Cc2ccc(C(F)(F)P(=O)(O)O)cc2)cc1`: the Ratio IC50 in data set [2] was found to be 7. Also, the outcome with Mus musculus was inactive.

For the molecule `O=C(O)COc1ccc(S(=O)(=O)N(Cc2ccc(-c3csnn3)cc2)Cc2ccc(C(F)(F)P(=O)(O)O)c(Br)c2)cc1`, the Ratio IC50 in data set [2] was 15; in data set [3], greater than 5000; in data set [5] it was greater than 5000; in [7], greater than 5000; in data set [11], greater than 5000; in [14], greater than 5000. In addition, the IC50 in data set [10] was found to be 750 nM; in data set [1], 50 nM.

For `NS(=O)(=O)C(F)(F)c1cc2cc(CN(Cc3ccc(-c4csnn4)cc3)S(=O)(=O)c3ccc(OCC(=O)O)cc3)ccc2cc1F`, the IC50 in [1] was 35 nM.

For the molecule `NS(=O)(=O)C(F)(F)c1cc2nc(CN(Cc3ccc(-c4csnn4)cc3)S(=O)(=O)c3ccc(OCC(=O)O)cc3)ccc2cc1Br`, the IC50 in data set [1] turned out to be 41 nM.

On to `O=C(c1ccccc1)C(Cc1ccc2cc(Br)c(C(F)(F)P(=O)(O)O)cc2c1)(Cc1ccc2cc(Br)c(C(F)(F)P(=O)(O)O)cc2c1)n1nnc2ccccc21`, for which the Ratio IC50 in data set [2] was 116.

Turning to `O=C(O)COc1ccc(S(=O)(=O)N(Cc2ccc(-c3csnn3)cc2)Cc2ccc(C3CC(=O)NS3(=O)=O)c(Br)c2)cc1` (stereo not given), the IC50 in data set [1] amounted to 480 nM.

For the molecule `O=C(O)COc1ccc(S(=O)(=O)N(Cc2ccc(-c3csnn3)cc2)Cc2ccc3cc(Br)c(C(F)(F)P(=O)(O)O)cc3n2)cc1`, the IC50 in data set [1] is 18 nM.

`O=C(O)COc1ccc(S(=O)(=O)N(Cc2ccc(-c3csnn3)cc2)Cc2ccc(Br)c(C(F)(F)P(=O)(O)O)c2)cc1`: in [1], the IC50 was found to be 288 nM.

With `O=C(O)COc1ccc(S(=O)(=O)N(Cc2ccc(-c3csnn3)cc2)Cc2ccc(C(F)(F)P(=O)(O)O)c(F)c2)cc1`, the Ratio IC50 was 24 in data set [2]; greater than 5000 in [3]; greater than 5000 in data set [5]; greater than 5000 in [7]; greater than 5000 in data set [11]; greater than 5000 in [14]. For the same molecule, the figures for the IC50 in [10] and in data set [1] were 870 nM and 35 nM, respectively.

Regarding `NS(=O)(=O)C(F)(F)c1ccc(CN(Cc2ccc(-c3csnn3)cc2)S(=O)(=O)c2ccc(OCC(=O)O)cc2)cc1F`, the Ratio IC50 in data set [2] is 20; in data set [3], greater than 5000; in [5], greater than 5000; in data set [7], greater than 5000; in [11], greater than 5000; in data set [14], greater than 5000. Further, the IC50 came to 620 nM in data set [10] and 31 nM in data set [1].

For the molecule `O=C(O)COc1ccc(S(=O)(=O)N(Cc2ccc(-c3csnn3)cc2)Cc2ccc(C3CC(=O)NS3(=O)=O)c(F)c2)cc1` (stereo not given), the IC50 in data set [1] came out at 460 nM.

Broadly, the IC50 is the midpoint of a concentration-inhibition curve. As usually defined, the AUC(0-inf) is total exposure, with the tail of the curve extrapolated. A low value points to less exposure. For orientation: Tmax means the time at which the peak concentration occurs. By bioavailability is commonly meant dose-corrected exposure relative to a reference, in per cent. Read a high bioavailability as much systemic uptake. By AUC is commonly meant the area under the concentration-time curve, a measure of exposure. For orientation: Cmax means the maximum level reached in the sampled fluid or tissue. The half-life is how long it takes for the measured level to halve. Higher therefore signals slow loss.
